Assay results collected from several papers.
Each line is one published result; the experiments were not run side by side.
Target: Histone deacetylase 8 (HDAC8, Homo sapiens, UniProt Q9BY41)
Observed: enzyme activity
Mode: inhibitor
Sequence (Q9BY41 1-377, as in one of the studies): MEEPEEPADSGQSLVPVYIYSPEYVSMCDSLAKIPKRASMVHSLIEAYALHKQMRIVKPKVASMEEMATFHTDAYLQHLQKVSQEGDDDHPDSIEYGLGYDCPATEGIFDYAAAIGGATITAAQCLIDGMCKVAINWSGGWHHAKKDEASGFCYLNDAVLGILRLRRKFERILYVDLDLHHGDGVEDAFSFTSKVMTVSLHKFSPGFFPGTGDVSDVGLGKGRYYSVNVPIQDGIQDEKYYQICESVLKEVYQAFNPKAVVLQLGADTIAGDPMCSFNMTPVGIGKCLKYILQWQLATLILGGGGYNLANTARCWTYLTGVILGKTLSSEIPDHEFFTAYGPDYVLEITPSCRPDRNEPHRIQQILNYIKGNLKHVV

For `O=C(/C=C/c1ccc(O)c(O)c1)O[C@@H]1C[C@](O)(C(=O)O)C[C@@H](O)[C@H]1O`, the IC50 was 8.62 µM.
With `Nc1ccc(-c2ccncc2)cc1NC(=O)N1CCCC1` the IC50 was over 33.3 µM.
`CC(C)C[C@H]1CC(=O)N2CCC[C@H]2C(=O)N[C@@H](CCCCCC(=O)NO)C(=O)N[C@@H](Cc2c[nH]c3ccccc23)C(=O)N1` has an IC50 of 0.18 µM.
The IC50 of `CCCC[C@H](NC(=O)[C@H](C)c1c(C)[nH]c2ccc(O)cc12)c1ncc(-c2cc3ccccc3nc2OC)[nH]1` is reported as over 45 µM.
`CCCON(Cc1ccc(C(=O)NO)cc1)C(=O)Nc1ccccc1` has an IC50 of 4.64 µM (fluorescence).
With `O=C(CCCCCCC(=O)N[c-]1cccc1)NO.[Fe+2].c1cc[cH-]c1` the IC50 was 1.36 µM (fluorescence).
For `O=c1c(O)c(-c2ccc(O)c(O)c2)oc2cc(O)cc(O)c12`, the IC50 was 7.72 µM.
For `CCCON(Cc1ccc(C(=O)NO)cc1)C(=O)Nc1ccc(N(C)C)cc1`, the IC50 was 4.46 µM (fluorescence).
